Activity calls are given as the source filed them. The calls are words filed in the database; no cut-off is given here.
Key:
[1] = tested on: B16; assay: Inhibition of alpha-MSH-induced melanin production in mouse B16 cells after 72 hrs; assay type: functional, cell-based; conditions: B16, 72 h
Outline: (§1)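 B16 melanoma cells (ATCC CRL6323) were seeded at 2.5 × 10³ per well and kept at 37 °C under 5% CO₂. They were stimulated with α-MSH for 72 h with compound present. Melanin released into the medium was read by absorbance at 405 nm against a synthetic melanin standard. % inhibition at 10 µM and IC₅₀ are means of 3–5 separate experiments.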

[2] = tested on: B16; assay: Inhibition of alpha-MSH-induced melanin production in mouse B16 cells at 10 uM after 72 hrs; assay type: functional; conditions: B16, 72 h; outline: as §1
[3] = molecular target: T1, Tyrosinase (Mus musculus) (UniProt P11344); assay: Inhibition of cell free tyrosinase in alpha-MSH-induced mouse B16 cells assessed as effect on Dopa oxidation by spectrophotometry
T1 sequence (whole entry): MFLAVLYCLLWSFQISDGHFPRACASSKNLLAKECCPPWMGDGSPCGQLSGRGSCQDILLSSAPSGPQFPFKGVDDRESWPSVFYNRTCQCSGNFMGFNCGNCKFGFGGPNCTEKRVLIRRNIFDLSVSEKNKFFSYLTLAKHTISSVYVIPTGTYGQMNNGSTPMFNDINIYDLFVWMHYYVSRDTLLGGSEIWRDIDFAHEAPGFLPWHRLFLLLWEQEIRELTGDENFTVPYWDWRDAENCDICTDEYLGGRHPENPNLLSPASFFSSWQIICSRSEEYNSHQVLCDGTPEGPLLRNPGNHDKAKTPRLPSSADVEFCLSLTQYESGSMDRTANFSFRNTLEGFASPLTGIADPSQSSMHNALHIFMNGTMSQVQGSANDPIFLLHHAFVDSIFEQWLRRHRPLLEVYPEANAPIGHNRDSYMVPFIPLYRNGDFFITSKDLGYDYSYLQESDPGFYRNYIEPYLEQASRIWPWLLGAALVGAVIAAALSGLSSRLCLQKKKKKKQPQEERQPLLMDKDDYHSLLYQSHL
Outline: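 Cell-free tyrosinase came from B16 cells stimulated with α-MSH (10 nM). Cells were sonicated on ice in 50 mM sodium phosphate pH 6.8 with 1% Triton X-100 and 1 mM PMSF. The supernatant was dialysed and diluted to 80,000 U/mg protein. Dopa (5 mM), sample and enzyme were mixed in 50 mM phosphate pH 6.8. Dopa oxidation velocity was read spectrophotometrically.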

[4] = tested on: B16; assay: Inhibition of tyrosinase protein biosynthesis in alpha-MSH-induced mouse B16 cells after 48 hrs by Western blot; assay type: functional, cell-based
Outline: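 B16 cells were stimulated with α-MSH (10 nM) for 48 h with compound present. They were lysed in Tris/NaCl buffer (0.1% SDS, 1% NP-40, protease inhibitors, pH 7.4). Blots were probed overnight at 4 °C with anti-tyrosinase (1:1000), with GAPDH (1:5000) as internal control, then with HRP-conjugated secondary antibody.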

[5] = tested on: B16; assay: Toxicity in alpha-MSH-induced mouse B16 cells assessed as effect on cell viability after 48 hrs by MTT assay; assay type: cell-based; conditions: b16, 48 h

SMILES	IC50 [1] [µM]	inhibition at 10 µM [2] [%]	inhibition [3]	inhibition [4]	Activity [5]
O=C1NCCN1CCc1ccccc1	> 10	15			
Cc1ccc(CN2CCNC2=S)cc1	4.8	64			
O=C1NCCN1Cc1ccccc1	> 10	7			
COc1ccc(CN2CCNC2=S)cc1	> 10	31			
S=C1NCCN1Cc1ccc(Cl)cc1	4.3	79			
S=C1NCCCN1CCCc1ccccc1	2.1	> 100			
CC(C)(C)c1ccc(CN2CCCNC2=S)cc1	0.8	> 100	inactive	Active	Non-toxic
CCc1ccc(CN2CCCNC2=S)cc1	1.3	> 100			
S=C1NCCCN1Cc1ccccc1	> 10	42			
O=C1NCCN1Cc1ccc(Cl)cc1	> 10	10			
O=C1NCCCN1CCc1ccccc1	> 10	10			
OC[C@H]1O[C@@H](Oc2ccc(O)cc2)[C@H](O)[C@@H](O)[C@@H]1O [ARBUTIN]		> 100			
COc1ccc(CN2CCCNC2=S)cc1	6.1	60			
S=C1NCCN1Cc1ccccc1	> 10	35			
COc1ccc(CN2CCCNC2=O)cc1	> 10	20			
Cc1ccc(CN2CCNC2=O)cc1	> 10	14			
Cc1ccc(CN2CCCNC2=S)cc1	5.1	80			
CCc1ccc(CN2CCCNC2=O)cc1	> 10	29			
O=C1NCCN1CCCc1ccccc1	> 10	10			
O=C1NCCCN1Cc1ccccc1	> 10	0			
S=C1NCCCN1Cc1ccc(Cl)cc1	2.4	> 100			
S=C1NCCCN1CCc1ccccc1	2.9	93			
S=C1NCCN1CCCc1ccccc1	4.2	63			
O=C1NCCCN1Cc1ccc(Cl)cc1	> 10	26			
O=C1NCCCN1CCCc1ccccc1	> 10	10			
S=C1NCCN1CCc1ccccc1	> 10	40			
CC(C)(C)c1ccc(CN2CCCNC2=O)cc1	> 10	30			
Cc1ccc(CN2CCCNC2=O)cc1	> 10	5			
COc1ccc(CN2CCNC2=O)cc1	> 10	13			

— ChEMBL document CHEMBL1159074, “Inhibitory effect of novel tetrahydropyrimidine-2(1H)-thiones on melanogenesis” (Bioorg Med Chem, 2010)
